Measured values reported in ChEMBL document CHEMBL1156656, “HIV-1 ribonuclease H inhibitory phenolic glycosides from Eugenia hyemalis” (J Nat Prod, 2008).
Calls of active or inactive are those of the source. The rule behind the calls is not given here.

Key:
[1] = Inhibition of human RNase H by FRET assay
Method in brief: (§1)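 RNase H enzymes (HIV-1, HIV-2, human) assayed by high-throughput fluorescence resonance energy transfer (FRET) cleavage assay; extracts run in presence of 1% bovine serum albumin.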

[2] = Inhibition of HIV2 RNase H by FRET assay; parameters: species or system Human immunodeficiency virus 2; method in brief: as §1
Escherichia coli = experiment: Inhibition of Escherichia coli RNase H by FRET assay
[3] = Inhibition of HIV1 RNase H by FRET assay; parameters: species or system Human immunodeficiency virus 1; method in brief: as §1
[4] = tested on: Human immunodeficiency virus; experiment: Antiviral activity against HIV-RF in human CEM-SS cells assessed as cytopathogenicity at 20 ug/ml; type: functional, organism-based
Method in brief: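 Human CEM-SS T cells infected with HIV-1 strain RF; XTT-based cell viability read-out of protection from viral cytopathic effect; highest dose tested 20 μg/mL.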

With `C[C@H]1O[C@H](Oc2c(-c3ccc(O)cc3)oc3cc(O)cc(O)c3c2=O)[C@@H](OC(=O)c2cc(O)c(O)c(O)c2)[C@@H](O)[C@H]1O` the IC50 [1] was 3.03 µM, the IC50 [2] was 3.38 µM and the Activity (Escherichia coli) was “inactive”. For the same compound, the IC50 [3] was > 17.1 µM.
In the case of `C[C@H]1O[C@H](Oc2c(-c3ccc(O)cc3)oc3cc(O)cc(O)c3c2=O)[C@@H](O)[C@@H](OC(=O)c2cc(O)c(O)c(O)c2)[C@H]1O`, the IC50 [1] is reported as 7.25 µM, the IC50 [2] is reported as 9.12 µM and the Activity (Escherichia coli) is reported as “inactive”. The IC50 [3] was > 17.1 µM.
In the case of `O=C(OC[C@H]1O[C@@H](Oc2c(-c3ccc(O)cc3)oc3cc(O)cc(O)c3c2=O)[C@H](O)[C@@H](O)[C@@H]1O)c1cc(O)c(O)c(O)c1`, the IC50 [1] is reported as 9.5 µM, the IC50 [2] is reported as 5.19 µM and the Activity (Escherichia coli) is reported as “inactive”. For the same compound, the IC50 [3] was > 16.6 µM.
With `O=C(OC[C@H]1O[C@@H](Oc2ccc(O)cc2)[C@H](OC(=O)c2cc(O)c(O)c(O)c2)[C@@H](O)[C@@H]1OC(=O)c1cc(O)c(O)c(O)c1)c1cc(O)c(O)c(O)c1` the IC50 [1] was 0.04 µM, the IC50 [2] was 0.1 µM and the Activity (Escherichia coli) was “inactive”. The IC50 [3] was 0.68 µM.
With `O=C(OC[C@H]1O[C@@H](Oc2ccc(O)cc2)[C@H](OC(=O)c2cc(O)c(O)c(O)c2)[C@@H](O)[C@@H]1O)c1cc(O)c(O)c(O)c1` the IC50 [1] was 0.55 µM, the IC50 [2] was 0.28 µM and the Activity (Escherichia coli) was “inactive”. For the same compound, the IC50 [3] was 5.05 µM.
For `O=C(O[C@H]1[C@H](O)[C@@H](O)[C@H](Oc2ccc(O)cc2)O[C@@H]1CO)c1cc(O)c(O)c(O)c1`, the IC50 [1] was > 23.5 µM, the Activity [4] was “inactive” and the IC50 [2] was > 23.5 µM. The Activity (Escherichia coli) was “inactive” and the IC50 [3] was > 23.5 µM.
For `O=C(O[C@H]1[C@H](Oc2ccc(O)cc2)O[C@H](CO)[C@@H](O)[C@@H]1O)c1cc(O)c(O)c(O)c1`, the IC50 [1] was > 23.5 µM, the IC50 [2] was > 23.5 µM and the Activity (Escherichia coli) was “inactive”. For the same compound, the IC50 [3] was > 23.5 µM.
For `O=C(O[C@@H]1[C@@H](OC(=O)c2cc(O)c(O)c(O)c2)[C@H](Oc2ccc(O)cc2)O[C@@H]2COC(=O)c3cc(O)c(O)c(O)c3-c3c(cc(O)c(O)c3O)C(=O)O[C@@H]12)c1cc(O)c(O)c(O)c1` [HYEMALOSIDE C], the IC50 [1] was 0.07 µM, the IC50 [2] was 0.84 µM and the Activity (Escherichia coli) was “inactive”. The IC50 [3] was 1.19 µM.
In the case of `O=C(OC[C@H]1O[C@@H](Oc2ccc(O)cc2)[C@H](OC(=O)c2cc(O)c(O)c(O)c2)[C@@H](OC(=O)c2cc(O)c(O)c(O)c2)[C@@H]1O)c1cc(O)c(O)c(O)c1` [HYEMALOSIDE A], the IC50 [1] is reported as 0.18 µM, the IC50 [2] is reported as 0.58 µM and the Activity (Escherichia coli) is reported as “inactive”. For the same compound, the IC50 [3] was 1.46 µM.
For `O=C(OC[C@H]1O[C@@H](OC(=O)c2cc(O)c(O)c(O)c2)[C@H](OC(=O)c2cc(O)c(O)c(O)c2)[C@@H](O)[C@@H]1O)c1cc(O)c(O)c(O)c1`, the IC50 [1] was 0.55 µM, the IC50 [2] was 0.28 µM and the Activity (Escherichia coli) was “inactive”. It also gave an IC50 [3] of 10.2 µM.
In the case of `C[C@@H]1O[C@@H](Oc2c(-c3ccc(O)c(O)c3)oc3cc(O)cc(O)c3c2=O)[C@H](O)[C@H](O)[C@H]1O` [QUERCITRIN], the IC50 [1] is reported as 12.5 µM, the IC50 [2] is reported as 21.3 µM and the Activity (Escherichia coli) is reported as “inactive”. The IC50 [3] was > 22.3 µM.
For `O=C(OC[C@H]1O[C@@H](Oc2ccc(O)cc2)[C@H](OC(=O)c2cc(O)c(O)c(O)c2)[C@@H](O)[C@@H]1O)c1ccc(O)cc1` [HYEMALOSIDE B], the IC50 [1] was 2.44 µM, the IC50 [2] was 3.32 µM and the Activity (Escherichia coli) was “inactive”. For the same compound, the IC50 [3] was > 18.3 µM.
